According to the array DNA melting data of Ke et al. (doi:10.1101/2024.01.08.574731):

Experiments:
[1] = melting temperature; fluorescence melt of hairpins on a sequencing array, two-state fit, raised by 9.35 °C to match UV melts; conditions: sodium 0.088 M
Procedure, shortened: (§1)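 Bootstrapped two-state fits yielded melting temperature and folding enthalpy for library hairpins. Cy3 fluorescence, with annealed Cy3 and quencher oligos, was imaged on a sequenced MiSeq flow cell in 50 mM Na-HEPES pH 8.0, 25 mM NaCl in 2.5 °C steps up to 60 °C, and normalised to pre-quench Cy3 and to control constructs. Four replicates were combined by inverse variance, and fitted temperatures were raised by 9.35 °C to match UV melts.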

[2] = folding enthalpy; higher = less favourable; fluorescence melt of hairpins on a sequencing array, two-state fit; conditions: sodium 0.088 M
Procedure, shortened: as §1

Sequence	Tm [1] [°C]	folding enthalpy [2] [kcal/mol]
GATCTGGTGTCAGATC ((((((....))))))	49.8	-35.2
GATCTGTAAACAGATC ((((((....))))))	50.3	-39.5
GATCTGTAACCAGATC ((((((....))))))	46.8	-29.3
GATCTGTACCAGATC ((((((...))))))	49.3	-31.9
GATCTGTACGCAGATC ((((((....))))))	54.4	-44.9
GATCTGTAGACAGATC ((((((....))))))	50.8	-35.5
GATCTGTCAACAGATC ((((((....))))))	51.6	-39.1
GATCTGTCGACAGATC ((((((....))))))	55.1	-49.6
GATCTGTCGCAGATC ((((((...))))))	48.5	-24.5
GATCTGTGCACAGATC ((((((....))))))	57.9	-48.9
GATCTGTGCCCAGATC ((((((....))))))	49	-30.6
GATCTGTGGTCAGATC ((((((....))))))	49.6	-38.7
GATCTGTGTACAGATC ((((((....))))))	56	-47.9
GATCTGTGTCCAGATC ((((((....))))))	49.2	-31.8
GATCTGTTAACAGATC ((((((....))))))	54.7	-39.8
GATCTGTTACAGATC ((((((...))))))	50.5	-36.3
GATCTGTTCCAGATC ((((((...))))))	50.7	-30.4
GATCTGTTTCAGATC ((((((...))))))	50.5	-34.5
GATCTGTTTCCAGATC ((((((....))))))	49.3	-34.9
GATCTTAAGCAAGATC ((((((....))))))	40.1	-31.3
GATCTTAATCAAGATC ((((((....))))))	38.6	-26.5
GATCTTACCCAAGATC ((((((....))))))	42.1	-26.2
GATCTTACCGAAGATC ((((((....))))))	42.9	-33
GATCTTAGAAAAGATC ((((((....))))))	36.4	-21.6

Sequence	Tm [1] [°C]	folding enthalpy [2] [kcal/mol]
GATCTTAGGCAAGATC ((((((....))))))	42.8	-27.9
GATCTTAGTAAAGATC ((((((....))))))	43.1	-30.3
GATCTTATCCAAGATC ((((((....))))))	42.6	-31.6
GATCTTATCGAAGATC ((((((....))))))	38.7	-20.8
GATCTTATTCAAGATC ((((((....))))))	43.5	-31.7
GATCTTCAATAAGATC ((((((....))))))	39.8	-30.6
GATCTTCAGAAGATC ((((((...))))))	40.3	-35.9
GATCTTCATCAAGATC ((((((....))))))	40.3	-29.9
GATCTTCCAGAAGATC ((((((....))))))	46	-33.7
GATCTTCCCTAAGATC ((((((....))))))	43.3	-31.1
GATCTTCGCGAAGATC ((((((....))))))	55.3	-59
GATCTTCGGAAAGATC ((((((....))))))	38.9	-29.1
GATCTTCGGCAAGATC ((((((....))))))	37.8	-28.3
GATCTTCGTAAGATC ((((((...))))))	45.2	-30.9
GATCTTCGTCAAGATC ((((((....))))))	40.7	-33.5
GATCTTCGTGAAGATC ((((((....))))))	53.3	-41
GATCTTCTAAAGATC ((((((...))))))	42.9	-30.9
GATCTTCTGAAGATC ((((((...))))))	43.6	-37
GATCTTGAAAAGATC ((((((...))))))	54.8	-33.5
GATCTTGAAGAAGATC ((((((....))))))	44.3	-25.9
GATCTTGAATAAGATC ((((((....))))))	49.3	-31.9
GATCTTGATAAGATC ((((((...))))))	43.6	-21.6
GATCTTGCAAAAGATC ((((((....))))))	53.5	-37.5
GATCTTGCAAAGATC ((((((...))))))	55	-41

Sequence	Tm [1] [°C]	folding enthalpy [2] [kcal/mol]
GATCTTGCAGAAGATC ((((((....))))))	46.8	-34.8
GATCTTGCCCAAGATC ((((((....))))))	48.9	-45.9
GATCTTGCGCAAGATC ((((((....))))))	55.5	-54.1
GATCTTGGAAACAAGACC (.(((((....))))).)	35.2	-17.4
GATCTTGGAAACAAGGTC ((.((((....)))).))	44.2	-33.9
GATCTTGGAAACGAGATC (((((.(....).)))))	44.2	-36.7
GATCTTGGATAAGATC ((((((....))))))	49.4	-30.6
GATCTTGGCAAAGATC ((((((....))))))	53.2	-38.9
GATCTTGGCAAGATC ((((((...))))))	48.2	-46.1
GATCTTGTAAAAGATC ((((((....))))))	52.8	-41.1
GATCTTGTAGAAGATC ((((((....))))))	46.4	-27.5
GATCTTGTCAAGATC ((((((...))))))	47.4	-34.2
GATCTTGTCCAAGATC ((((((....))))))	50.1	-34.2
GATCTTGTGTAAGATC ((((((....))))))	43.6	-34.6
GATCTTGTTTAAGATC ((((((....))))))	45.8	-32.1
GATCTTTAAAAAGATC ((((((....))))))	40.5	-34.8
GATCTTTAGAAGATC ((((((...))))))	38.7	-24.7
GATCTTTATAAGATC ((((((...))))))	44	-33.3
GATCTTTATCAAGATC ((((((....))))))	39.3	-29.4
GATCTTTCAAAAGATC ((((((....))))))	42.2	-32.2
GATCTTTCCAAGATC ((((((...))))))	47.7	-37.1
GATCTTTCCTAAGATC ((((((....))))))	45.1	-34.2
GATCTTTCGAAGATC ((((((...))))))	40.7	-28.7
GATCTTTCTAAAGATC ((((((....))))))	47.3	-37.7

Sequence	Tm [1] [°C]	folding enthalpy [2] [kcal/mol]
GATCTTTCTGAAGATC ((((((....))))))	45.2	-36
GATCTTTGCAAAGATC ((((((....))))))	50.9	-57.2
GATCTTTGCCAAGATC ((((((....))))))	42.5	-29.7
GATCTTTGCGAAGATC ((((((....))))))	47.6	-45.8
GATCTTTGCTAAGATC ((((((....))))))	46	-35.8
GATCTTTTAAAAGATC ((((((....))))))	45.9	-39.2
GATCTTTTAAAGATC ((((((...))))))	43.8	-30.9
GATCTTTTACAAGATC ((((((....))))))	42.8	-31.9
GATCTTTTAGAAGATC ((((((....))))))	44.4	-41.8
GATCTTTTCTAAGATC ((((((....))))))	45.2	-36.8
GATGAACGAAAGTTAATC (((.(((....))).)))	38.6	-23.7
GATGAACGAAAGTTATC (((.(((....))))))	28.4	-11.1
GATGAAGGAAACCTCATC (((((.(....).)))))	36.1	-24.7
GATGACGAAAGTCAATC ((((((....))).)))	43.7	-16.2
GATGACGGAAACATCATC (((((.(....).)))))	34.8	-31.2
GATGAGGAAACTCATC ((((((....))))))	52.8	-35
GATGAGGGAAACCTCATC (((((((....)))))))	58.4	-39.6
GATGAGGGAAACCTCGTC ((.((((....)))).))	47.9	-22.3
GATGATCCGAAAGGAATC (((..(((....))))))	34.7	-14.3
GATGATGGAAACACCATC ((((.((....)).))))	38.6	-20.8
GATGATGGAAACATCGTC ((.((((....)))).))	47.4	-32.3
GATGCACGAAAGTGAATC (((.(((....))).)))	50.8	-23.4
GATGCAGGAAACTGCGTC ((.((((....)))).))	52.5	-44.7
